In brackets after ≈: the same amount, converted by molar mass.
What was measured:
Format in all cases: functional, organism-based
[1] = system: Trypanosoma brucei brucei; test: Antitrypanosomal activity against Trypanosoma brucei brucei Lab110 EATRO after 48 hrs
Procedure, shortened: (§1)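 Bloodstream-form trypanosomes were cultured in modified IMDM with 20% horse serum at 37 °C, in 24-well plates inoculated with 10^5 trypanosomes per well. Half the well volume was changed daily. Compounds were dissolved in DMSO, with a final DMSO concentration of at most 0.3%, and tested in duplicate at final concentrations of 0.1–100 µg/mL. Parasites were Coulter-counted at 48 h, and IC50 values were taken from semi-log plots. Each assay was run at least twice.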

[2] = system: Trypanosoma brucei rhodesiense; test: Antitrypanosomal activity against Trypanosoma brucei rhodesiense KETRI 243 isolate after 48 hrs; procedure, shortened: as §1
[3] = system: Trypanosoma brucei rhodesiense; test: Antitrypanosomal activity against Trypanosoma brucei rhodesiense KETRI 243 As 10-3 isolate after 48 hrs; procedure, shortened: as §1

| SMILES | IC50 [1] [µg/mL] | IC50 [2] [µg/mL] | IC50 [3] [µg/mL] |
| --- | --- | --- | --- |
| Nc1nc(N)nc(Nc2ccc([As]3SCC(CO)S3)cc2)n1 (stereo unspecified) [MELARSOPROL] | 0.002 | 0.0005 | 0.005 |
| COc1cc(CCC(=O)/C=C(O)/C=C/c2ccc(O)cc2)ccc1O [LETESTUIANIN A] | > 100 |  |  |
| O=C(/C=C(O)/C=C/c1ccc(O)cc1)CCc1ccc(O)cc1 | 2.6 (≈ 8.38 µM) | 2.8 (≈ 9.02 µM) | 1.3 (≈ 4.19 µM) |

Continued, values first:

| IC50 [1] [µg/mL] | IC50 [2] [µg/mL] | IC50 [3] [µg/mL] | SMILES |
| --- | --- | --- | --- |
| 67 (≈ 181 µM) | > 100 | > 100 | COc1cc(/C=C/C(O)=C/C(=O)CCc2ccc(O)c(OC)c2)ccc1O [LETESTUIANIN B] |
| 0.0006 (≈ 0.00176 µM) | 0.0005 (≈ 0.00147 µM) | 0.004 (≈ 0.0117 µM) | N=C(N)c1ccc(OCCCCCOc2ccc(C(=N)N)cc2)cc1 [PENTAMIDINE] |
| 1.4 (≈ 4.48 µM) | 2.3 (≈ 7.36 µM) | 2.6 (≈ 8.32 µM) | O=C(CCc1ccc(O)cc1)CC(=O)CCc1ccc(O)cc1 [LETESTUIANIN C] |
